CYP2C19 inhib: human CYP2C19 inhibition | P33261 | CYP2C19 Supersomes, luciferin-H EGE luminescence, 30 min | inhibition, % at 5 µM | 21% of 96,000 active | AID 778;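 active = CYP2C19 inhibition above a set limit at 5 µM in the primary screen, cut at about 50% in these data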;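 also: plate controls were negative control wells for no effect and 2.5 mM tranylcypromine positive control for full effect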
CYP2C19 activ: activators of human cytochrome P450 2C19; activation factor at 5 µM; 96,000 tested, under 10 active; P33261; recombinant CYP2C19, luciferin-H EGE luminescence; active compounds read high; 0 = fully inhibited enzyme, 1 = untreated enzyme; AID 1025;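 active = activation factor of at least 2 at 5 µM in the primary screen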;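 also: 0 = wells with 2.5 mM tranylcypromine and 1 = vehicle-only wells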
E coli WT exp: blocks growth of wild type E. coli BW25113 | OD600 absorbance | growth inhibition, % at 100 µM | 0.15% of 98,000 active | AID 710;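 active = growth inhibition above about 50% at one test dose, limit read from the data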;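 also: growth measured after 20 h incubation at 37 °C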
CYP2C9 activ: CYP2C9 (human) activation | P11712 | recombinant CYP2C9, luciferin-H conversion, luminescence; active compounds read high; factor 1 = untreated enzyme, 0 = blocked | activation factor at 5 µM | 1.4% of 96,000 active;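 active = activation factor of 2 or more for CYP2C9 at a 5 µM dose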;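 also: 0 = sulfaphenazole-blocked wells and 1 = vehicle-only wells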
Target sequence (P11712 whole entry, looked up): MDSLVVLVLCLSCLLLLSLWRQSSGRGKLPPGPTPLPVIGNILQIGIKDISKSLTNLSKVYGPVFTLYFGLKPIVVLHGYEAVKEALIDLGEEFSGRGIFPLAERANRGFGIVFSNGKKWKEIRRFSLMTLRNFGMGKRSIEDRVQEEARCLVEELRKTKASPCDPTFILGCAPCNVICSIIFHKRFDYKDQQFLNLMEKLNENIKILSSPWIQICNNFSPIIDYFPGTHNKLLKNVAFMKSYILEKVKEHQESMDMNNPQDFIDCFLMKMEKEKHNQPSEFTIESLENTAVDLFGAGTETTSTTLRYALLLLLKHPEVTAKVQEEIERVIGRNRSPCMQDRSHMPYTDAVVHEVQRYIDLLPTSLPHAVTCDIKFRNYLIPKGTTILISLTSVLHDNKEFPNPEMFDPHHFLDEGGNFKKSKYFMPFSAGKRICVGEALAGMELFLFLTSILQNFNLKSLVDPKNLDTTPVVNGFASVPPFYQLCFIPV
CYP2C9 inhib: inhibitors of human CYP2C9. P11712. CYP2C9 Supersomes, luciferin-H conversion, luminescence. inhibition, % at 5 µM. 20% of 96,000 active. AID 777;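 active = blocking of liver enzyme CYP2C9 beyond about 50% at 5 µM, limit read from the data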
tolC growth inh: growth inhibitors of E. coli BW25113 tolC mutant; OD615; growth inhibition, % at 10 µM (by protocol); 2.2% of 65,000 active;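 active = growth inhibition at or above a cutoff equal to the mean over every tested compound plus 3 SD, cut at about 60% in these data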;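 also: growth measured after 20 h incubation at 37 °C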
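System: E. coli ΔtolC::kan strain BW25113; Buffer or medium: LB broth supplemented with 50 µg/mL kanamycin; Compound: 10 µM final, single dose; Incubation: bacterial growth with compound for 20 h at 37 °C; Signal: A615 absorbance measurement; Evaluation: growth inhibition in percent.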
* hit, by the source's call; / = no result given. Only some compounds are listed: those with a hit (about 29% of all), similar ones and a draw of the others.

SMILES	CYP2C19 inhib	CYP2C19 activ	E coli WT exp	CYP2C9 activ	CYP2C9 inhib	tolC growth inh
CC/C(=C1/C(=O)CC(C)(C)C(C(=O)OC)C1=O)N1CCCC1 (stereo unspecified)	4	1	7	0.9	6	-24
O=C1NCCc2c1[nH]c1c(Cl)ccc(Cl)c21	6	0.9	5	2.4*	-143	/
CCOC(=O)c1cnc(-n2cc(C)cn2)nc1Nc1ccccc1OCC	-19	1.2	3	1.2	-19	68*
CCOC(=O)c1cc(CC)sc1N	43	0.6	15	0.7	26	-9
CCCC(C)c1nnc(NC(=O)C2CCCO2)s1 (stereo unspecified)	2	1	-1	1.1	-11	-8
CCn1c(CSc2nc(C)cs2)nc2cc(S(=O)(=O)N(C)C)ccc21	-2	1	-1	0.6	43	-3
O=C(NC1CCCCCC1)C1CCN(C(=O)Cc2ccccc2)CC1	6	0.9	5	0.8	16	-6
O=C(NCC1CCC(C(=O)O)CC1)c1cccnc1 (stereo unspecified)	2	1	-6	1	-3	-39
CCCC1=C(C(=O)OCC)C(c2ccccc2OCC)NC(=O)N1C (stereo unspecified)	81*	0.2	7	0.2	81*	18
COC(=O)c1ccc(CSc2nc3ccccc3c(=O)n2-c2ccccc2)o1	44	0.6	-11	0.3	74*	/
O=C1CN=C(Nc2cccc(C(F)(F)F)c2)N1C1CCCC1	72*	0.3	7	0.2	82*	1
CCCC(C(=O)O)N1C(=O)/C(=C2\C(=O)N(C)c3ccccc32)SC1=S (stereo unspecified)	6	0.9	/	0.3	68*	/
CCC(=O)Nc1cc(-c2nn(C)c(=O)c3ccccc23)ccc1OC	40	0.6	3	0.8	15	1
CCOc1ccc(-c2noc(COC)n2)cc1OC	-6	1.1	8	1.1	-9	-3
O=C(CN1C(=O)c2cccc3cccc1c23)Nc1cccnc1	/	/	/	/	/	-6
CCOc1ccc(NC(=O)CCn2c(=O)[nH]c3ccsc3c2=O)cc1	16	0.8	-12	0.4	57*	/
CCc1ccc2[nH]c(=O)c(CN(Cc3ccccc3)Cc3nnnn3Cc3ccco3)cc2c1	12	0.9	3	0.9	5	20
O=C(NC1CCCCC1)c1ccc(CN2CCOCC2)cc1	-17	1.2	-6	0.9	11	/
CCN(CC)C(=O)c1ccc(NS(=O)(=O)c2ccccc2)cc1	82*	0.2	-2	0.2	77*	8
CCn1c(SCC(=O)Nc2ccc(S(N)(=O)=O)cc2)nnc1-c1ccccc1OC	-2	1	4	1.1	-11	/
COc1ccc(OC)c(NC(=O)CSc2nnc(CNc3ccc(C)cc3C)o2)c1	81*	0.2	1	1.2	-24	2
COc1ccc(C2CC(c3ccc(Cl)c(Cl)c3)Nc3nc(N)nn32)cc1 (stereo unspecified)	16	0.8	-6	0.8	24	26
Cc1cccc(NC(=S)NC(=O)CCc2ccccc2)c1	34	0.7	9	0.9	6	/
Cc1cccc(NC(=O)C2CCCN2C(=O)Oc2ccccc2)c1 (stereo unspecified)	88*	0.1	-1	0.4	57*	/
CC(=O)Nc1ccc(NC(=O)CN(c2cccc(C)c2)S(C)(=O)=O)cc1	52*	0.5	5	0.8	19	/
SMILES	CYP2C19 inhib	CYP2C19 activ	E coli WT exp	CYP2C9 activ	CYP2C9 inhib	tolC growth inh
O=C(O)CCSc1nnnn1-c1ccccc1	-14	1.1	-4	1.1	-14	-16
O=C(Nc1cccnc1)C1CCCN(S(=O)(=O)c2cccc3nsnc23)C1 (stereo unspecified)	69*	0.3	5	0.3	70*	11
O=C(NNC(=O)c1cc(-c2ccccc2)nc2ccccc12)Nc1cccc(Cl)c1	24	0.8	-14	0.3	75*	/
Cc1cc2ccccc2n2c(SCC(=O)NCc3cccs3)nnc12	64*	0.4	4	1.5	-52	/
CC(C)(C)n1ncc2c(=O)n(CC(=O)c3ccccc3)cnc21	/	/	-1	/	/	6
COc1cc(NC(=O)CN2C(=O)c3ccccc3S2(=O)=O)c(OC)cc1Cl	67*	0.3	-1	0.5	52*	12
CCn1cc(C(=O)OCC(=O)Nc2c(C)n(C)n(-c3ccccc3)c2=O)c(=O)c2ccc(C)nc21	10	0.9	6	0.9	6	0
CCOc1ccccc1CN1C(=O)c2ccccc2C1C(=O)NCC1CCCO1 (stereo unspecified)	8	0.9	1	1.1	-6	-19
Cc1ccc(-c2ccc(/C=N/c3ncn[nH]3)o2)cc1Cl	-4	1	13	1.1	-13	-1
CCC(=O)N1CCc2cc(S(=O)(=O)NCCN3CCCCC3CC)ccc21 (stereo unspecified)	0	1	7	1.2	-17	-15
COc1ccccc1NC(=O)Cc1noc(CSc2cc(C)c3ccccc3n2)n1	93*	0.1	-14	0.6	40	27
O=C(Nc1ccc(Cl)cc1)Nc1ccc2c(c1)N1CCN=C1S2	42	0.6	30	0.3	67*	52
O=C(NCCCN1CCOCC1)[C@@H]1CSC2c3ccccc3C(=O)N21 (stereo partly specified)	-6	1.1	-3	1.2	-18	-17
Cc1csc(C(C#N)C(=O)c2ccc(S(=O)(=O)N3CCCC3)cc2)n1 (stereo unspecified)	22	0.8	1	0.3	72*	6
COc1cccc(N(C(=O)CNC(=O)c2ccco2)C(C(=O)NC2CCCC2)c2ccncc2)c1 (stereo unspecified)	57*	0.4	0	0.8	20	0
Cc1nn(-c2ccccc2)c(Cl)c1C(=O)NCC(=O)O	-18	1.2	0	1.1	-13	-32
CC1CN(C(=O)Cc2ccc(-c3ccccc3)cc2)CC(C)O1 (stereo unspecified)	58*	0.4	1	0.4	57*	-1
NC(=O)CSc1nc(-c2ccccc2Cl)ns1	42	0.6	1	0.7	26	-4
COC(=O)C(C(C)=O)C1=C/C(=N\S(=O)(=O)c2ccc(C)cc2)c2ccccc2C1=O (stereo unspecified)	90*	0.1	8	0.1	89*	/
CCn1c(C(C#N)/C(=N\S(=O)(=O)c2cccs2)c2ccccc2)nc2ccccc21 (stereo unspecified)	3	1	-7	0.9	12	13
CCCn1nnc(NC(=O)c2sc3ccccc3c2Cl)n1	61*	0.4	11	1.1	-7	22
CCOC(=O)c1cccnc1SCC(=O)N(C)c1ccccc1	39	0.6	-1	0.6	41	5
N#Cc1c(NCCN)nc(NCc2ccccc2)c2c1CCN(Cc1ccccc1)C2	88*	0.1	/	0	95*	14
Cc1ccc2[nH]c(=O)c(C(c3nnnn3Cc3ccccc3)N3CCc4ccccc43)cc2c1 (stereo unspecified)	17	0.8	-8	0.9	11	/
CCCCNS(=O)(=O)c1ccc(OC)cc1	37	0.6	5	0.9	9	/
O=c1[nH]c2ccccc2n1CCCSc1cnc2ccccc2n1	63*	0.4	-2	0.2	85*	46

Screening data deposited in PubChem BioAssay by several laboratories.
